37 variants from the RNAGym collection of RNA variant scans (doi:10.1126/science.aae0568) can be followed below.

B1: tRNA (parent)
chain: GUUCCGUUGGCGUAAUGGUAACGCGUCUCCCUCCUAAGGAGAAGACUGCGGGUUCGAGUCCCGUACGGAACG

This sample holds only a part of the variants without activity. Some results are limits rather than exact numbers.

In the data set the parent is B1. Kind of data set: yeast fitness relative to wild type (ratio to wild type); higher = fitter; tRNA-Arg(CCU), competitive growth, 37 C, YPD. In short, it runs like this:
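A pool of Saccharomyces cerevisiae strains, each with a tRNA-Arg(CCU) gene variant at the native genomic locus, was competed in YPD at 37°C for 24 hours across six parallel replicates. The variants had been chemically synthesised at a 3% per-site mutation rate over 69 sites, and gene amplicons before and after competition were read by 100-nucleotide paired-end sequencing. Darwinian fitness relative to wild type rested on changes in genotype frequencies. Genotypes required ≥ 100 starting reads, and estimates < 0.5 were set to 0.5.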
In the case of GUUCCGUUGGCGUACUGGUAACGCGUCUCCCUCGUAUGGAGAAGAGUGCGGGUUCGAGUCCCGUACGGAACG [A15C C34G A37U C46G], the yeast fitness is no more than 0.5. As to GUUCCGUUGGCGUACUAGUAACGCGUCUCCCUCCUGACGAGAAGACUGCGGGUUCGAGCCCCGUACGGAACG [A15C G17A A36G G38C U59C], the yeast fitness was no more than 0.5.

Regarding GUUCCGUUGGCGUACUGGUAACGCGUCUCCCUCCUAAGGAGAAGACUGAGGGUUCGAGUCCCGUACCGAACG [A15C C49A G67C], the yeast fitness was no more than 0.5. In the case of GUUCCGUUGGCGUACUCGUAACGCGUCUCCCUCCUAAGGAGAAGACUGCAGGUUCGAGUCCCGUACGGUACG [A15C G17C G50A A69U], the yeast fitness was no more than 0.5. The value for GUUCCGUUGGCGUACUGGUAACGCGUCUCCCUCCUAAGGAGAAGACUGCGGGUUCGAGUUCCGUAAGGAACG [A15C C60U C66A] was no more than 0.5; that for GUUCCGUUGGCGUACUGGUAACGCGUCUCCCUCCUAAGGAGAAGACUGGGGGUUGGAGUCCCGUACGGAACG [A15C C49G C55G] was 0.668; that for GUUCCGUUGGCGUACUGGUAACGCGUCUCCCUCCUAAGGAGAAGAUUGCGGGUUCGAGUCCCGUACGGUACG [A15C C46U A69U] was 0.814. With GUUCCGUUGGCGUACUGGUAACGCGUCUCCCUCCUAAGGAGAAGAUUGCGGGUUCGAGUCCCGCACGGAGCG [A15C C46U U64C A70G], the yeast fitness is no more than 0.5. As to GUUCCGUUGGCGUACUGGUAACGCGUCUCCAUCCUAAGGAGAAGACUGCGGGUUCGAGCCCCGUACGGGACG [A15C C31A U59C A69G], the yeast fitness is no more than 0.5.

Turning to GUUCCGUUGGCGUACUGGUAACGCGUCUCGCUCCUAAGGAGCAGACUGCGGGUUCAUGUCCCAUACGGAACG [A15C C30G A42C G56A A57U G63A], the yeast fitness is no more than 0.5. For GUUCCGUUGGCGUACUGGUAACGCGUCUCCCUCCUAAGGAGAAGACUGCGGGUUCGAGUACCGUACGGAUCG [A15C C60A A70U], the yeast fitness stood at 0.555. The value for GUUCCGUUGGCGUACUGGUAACGCGUCUCCUCCCUAAGGAGAAGACUGCGGGUUCGAGUCCCGUACGGAACG [A15C C31U U32C] was 0.5. Take GUUCCGUUGGCGUACUAGUAAUCCGUCUCCCUCCUAAGGAGAAGACUGCGAGUUCGAGUCCCGUACGGAUCG [A15C G17A C22U G23C G51A A70U]: the yeast fitness came to 0.596. GUUCCGUUGGCGUACUGGUAACGCGUCUCCCUACUAAGGAGAAGACUGCGGGUUCGAGUCCCGUACGGAACG [A15C C33A]: the yeast fitness is 0.578.

For the variant GUUCCGUUGGCGUACUGGUAACCCGUCUCCCUCCUAAGGAGAAGACUGCGGGUUAGAGUCCCGUGCGGAACG [A15C G23C C55A A65G], the yeast fitness was no more than 0.5.

Take GUUCCGUUGGCGUACUGGUAACGCGUCUCACUCCUAAGGAGAAGACUGCGGGUUCGAGUCCCAUACGGAACG [A15C C30A G63A]: the yeast fitness is no more than 0.5.

In the case of GUUCCGUUGGCGUACUGGUAACGCGUCUCCUUCCUAAGGAGAAGACUGCGGGUUCGAGUCCCAUACGGAACG [A15C C31U G63A], the yeast fitness was no more than 0.5. For GUUCCGUUGGCGUACUGGUAACGCGUCUCCAUCAUAAGGAGAAGACUGCGGGUUCGAGUCCCGUACGGAACG [A15C C31A C34A], the yeast fitness is no more than 0.5.

On to GUUCCGUUGGCGUACUGAUUACGCGUCUCCCUCCUAAGGAGAAGACUGCGGGUUCGAGUCCCGUACGGAACG [A15C G18A A20U], for which the yeast fitness is no more than 0.5.

On to GUUCCGUUGGCGUACUGGUAACGCGUCUCCCUCCUAAGGAGAAGAUUGCGGGUUCGGGUCCCGUAAGGAACG [A15C C46U A57G C66A], for which the yeast fitness was no more than 0.5. The value for GUUCCGUUGGCGUACUAGUAAUCCGUCUCCCUCCUAAGGAGAAGACUGCGAGUUCGAGUCCCGUACGGCACG [A15C G17A C22U G23C G51A A69C] was 0.567; that for GUUCCGUUGGCGUACUGGUAACGCGUCUUCCUCCUAAGCAGUAGACUGCUCGUUCGAGUCCCGUUCGGAACG [A15C C29U G39C A42U G50U G51C A65U] was 0.527.

On to GUUCCGUUGGCGUACUGGUAACGCGUCUCCAUCCUAUGGAGAAGACUGCGGGUUCGAGUCCCGUACGGAACG [A15C C31A A37U], for which the yeast fitness is no more than 0.5. Regarding GUUCCGUUGGCGUACUAAUAACGCGUCUCCCUCCUCAGGAGAAGACUGCGGGUUUGAGUCCCGUACGGAACG [A15C G17A G18A A36C C55U], the yeast fitness was no more than 0.5. For the variant GUUCCGUUGGCGUACUGGUAACGCGUCUCCCUCCUAAGGAGAAGAUUGCGGGUUCGAGUUCCGUCCGGAACG [A15C C46U C60U A65C], the yeast fitness is no more than 0.5.

As for GUUCCGUUGGCGUACUAGUAAUCCGUCUCCCUCCUAAGGAGAAGACUGCGAGUUCGAGUCCCGUACGGAACG [A15C G17A C22U G23C G51A], the yeast fitness stood at 0.565. Consider GUUCCGUUGGCGUACUGGUAACGCGUCUGCCUCCUAAGGAGAACUCAGCGGGUUCGAGUCCCGUACGGAACG [A15C C29G G44C A45U U47A], for which the yeast fitness was no more than 0.5.

As for GUUCCGUUGGCGUACUGGUAACGCGUCUCCGUGCUAAGGAGAAGACUGCGGGUUUGAGUCCCGUACGGAACG [A15C C31G C33G C55U], the yeast fitness was no more than 0.5.

For GUUCCGUUGGCGUACUGGUAACGCGUCUACCUCCUAAGGAAACGACUGCGGGUUCGAGUCCCGUACGGAACG [A15C C29A G41A A43C], the yeast fitness was no more than 0.5.

For GUUCCGUUGGCGUACUGAUAACGAGUCUCCCUCUUAAGGAGAAGAGUGCGGGUUCGAGUCCCGUACGGAACG [A15C G18A C24A C34U C46G], the yeast fitness is no more than 0.5. Take GUUCCGUUGGCGUACUGGUAACGCGUCUCCCUCCUAAGGAGAAGACUGCGGGUUCGAGUCCAGUACGGAACG [A15C C62A]: the yeast fitness amounted to 0.665. The value for GUUCCGUUGGCGUACUGGUAACGCGUCUCCCUCCUAAGGAGAAGACUGCGGGUUCGAGUCCUGUACGGAACG [A15C C62U] was 0.755; that for GUUCCGUUGGCGUACUGGUAACGCGUCUCUCUGCUAAGGAGAAGACUGCGGGUUCGAGUCCCGUACGGAACG [A15C C30U C33G] was no more than 0.5; that for GUUCCGUUGGCGUACUGGUAACGCGUCUCCCUCCUAAGGAGAAGAUUGCGGGUUCGAGUCCCGUACGGAACG [A15C C46U] was 0.939. For the variant GUUCCGUUGGCGUACUGGUAACGCGUCUCCCUCCUAAGGAGAAGAAUGCGGGUUCGAGUCCCGUACGGAACG [A15C C46A], the yeast fitness turned out to be 0.86. With GUUCCGUUGGCGUACUAGUAACGCGUCUCCCUCCUAAGGAGAAGCCUGCGGGUUCGAGUCCCGUACGGAACG [A15C G17A A45C], the yeast fitness is no more than 0.5. The value for GUUCCGUUGGCGUACUGGUAACGCGUCUCCCUCAUAAGGAGAAGACUGCGGGUUCGAGUCCCCUACGGAACG [A15C C34A G63C] was no more than 0.5.
